# Screening data (PubChem BioAssay)
# Casp6 inh: blocks human caspase-6 cleavage activity; P55212; purified caspase-6, Z-VEID-R110 cleavage fluorescence; inhibition, % at 12.5 µM; AID 686996; actives 0.53% (n = 350,000);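 active means mean inhibition across replicates at least about 35%, with every replicate also reaching that limit, limit read from the data; inconclusive means only one of the two criteria met; inactive means neither criterion met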
# RAD54 branch: inhibitors of human RAD54 branch migration; actives 0.14% (n = 360,000); RAD54 Holliday junction branch migration, FAM/BHQ fluorescence; inhibition, % at 10.4 µM;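 active means mean normalized replicate activity at least 40 and at least half of replicates scoring 40 or more; inconclusive means only one of the two criteria met; inactive means mean below 40 and under half of replicates reaching 40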;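 further: inhibitors cause a drop in the FAM fluorescence signal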
# Target sequence (Q92698 whole entry, looked up): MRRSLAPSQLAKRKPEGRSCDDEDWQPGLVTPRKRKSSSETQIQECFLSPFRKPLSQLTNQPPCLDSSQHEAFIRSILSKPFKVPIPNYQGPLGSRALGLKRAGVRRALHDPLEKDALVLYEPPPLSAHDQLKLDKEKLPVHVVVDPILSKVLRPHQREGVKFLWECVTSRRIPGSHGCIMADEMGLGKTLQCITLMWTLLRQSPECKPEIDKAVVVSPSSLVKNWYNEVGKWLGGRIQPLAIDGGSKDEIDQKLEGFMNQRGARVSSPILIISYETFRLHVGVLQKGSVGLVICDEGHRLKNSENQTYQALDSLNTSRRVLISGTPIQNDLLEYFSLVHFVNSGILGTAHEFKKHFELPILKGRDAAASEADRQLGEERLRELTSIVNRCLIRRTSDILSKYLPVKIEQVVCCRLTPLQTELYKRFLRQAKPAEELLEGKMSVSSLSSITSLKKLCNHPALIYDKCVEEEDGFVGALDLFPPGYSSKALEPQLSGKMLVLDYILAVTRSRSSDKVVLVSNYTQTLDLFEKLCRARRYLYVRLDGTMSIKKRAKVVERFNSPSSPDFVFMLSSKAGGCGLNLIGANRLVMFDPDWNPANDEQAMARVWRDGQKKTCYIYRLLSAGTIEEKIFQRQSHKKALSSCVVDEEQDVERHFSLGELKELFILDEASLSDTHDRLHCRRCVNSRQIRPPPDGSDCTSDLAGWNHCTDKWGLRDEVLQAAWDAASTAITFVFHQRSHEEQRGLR
# RAD52 anneal inh: inhibitors of human RAD52 DNA annealing; P43351; recombinant RAD52 DNA annealing, FRET fluorescence; inhibition, % at 18.7 µM; actives 0.46% (n = 360,000); AID 651710;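 active means every replicate showing at least 50% inhibition; inconclusive means mean inhibition at least 50% but not in every replicate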
# AF4-AF9 inh: MLL-AF4/AF9 protein interaction inhibition; AlphaScreen, biotin-AF4 peptide binding to FLAG-AF9; inhibition, % at 10 µM; actives 0.47% (n = 350,000); AID 651704;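 active means every replicate reaching a set inhibition limit, whatever the replicate mean, cut at about 25% in these data; inconclusive means mean inhibition reaches that limit but some replicates miss it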
# S100A4 inh HTS: inhibitors of human S100A4 binding to myosin IIA peptide. actives 0.14% (n = 360,000). S100A4/TAMRA-MyoIIA peptide fluorescence polarization. inhibition, % at 10.7 µM. AID 652163;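 active means mean inhibition of at least 70% across replicates, with every replicate also reaching that level; inconclusive means mean inhibition reaches 70% but some replicates fall short; inactive means mean inhibition below 70%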
#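 Material: S100A4 monomer protein / Buffer or medium: 50 mM HEPES pH 7.2, 10 mM CaCl2, 100 mM KCl / Times: 5 min incubation before reading / Benchmarks: neutral control DMSO, positive control TFP / Reagent: labelled myosin peptide probe, 5 nM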
# Xi reactivation: reactivates the inactive X chromosome in mouse fibroblasts | XiGFP mouse fibroblasts, % GFP-positive cells imaging, 3 d; cells co-treated with 5-aza-dC sensitizer; scaled so ellipticine positive control = 100% | activation, % at 7.58 µM | actives 0.055% (n = 360,000) | AID 743238;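 active means mean normalized replicate activation at least 10% and every replicate at or above 10%; inconclusive means only one of the two criteria met; inactive means mean below 10% and not all replicates reach 10%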
#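 Material: XiGFP fibroblasts, SV40-immortalized. Buffer or medium: DMEM plus 5-aza-dC sensitizer. Compound: single concentration per compound, delivered by pin transfer. Times: 3 days compound exposure. Controls: ellipticine 6 µM.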
# Rad54 DNA ctr: counter-screen for Rad54 inhibitors: DNA binding compounds; shares compounds with RAD54 branch; Acridine orange-DNA displacement, fluorescence polarization, 20 min; AC50, µM (top dose mostly 35 µM); actives 8% (n = 460); AID 651673;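 active means signal drop giving an AC50 within twice the top valid tested concentration of each sample, actives reach about 35 µM in these data; inactive means activity opposite to expected, plus the rest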;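 further: polarization loss reports compound binding to salmon sperm DNA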
# Numbers stand for hits; . = inactive; ? = inconclusive; / = no result given. This is a sample that favours compounds with a hit; in the whole collection about 1.3% have one here.
SMILES,Casp6 inh,RAD54 branch,RAD52 anneal inh,AF4-AF9 inh,S100A4 inh HTS,Xi reactivation,Rad54 DNA ctr
CO[C@H]1CN(C)C(=O)c2ccc(NC(=O)c3ccccc3F)cc2OC[C@@H](C)NC[C@H]1C,.,.,.,.,.,.,/
COc1cccc2sc3ccc(NCCC4CCCN4C)cc3c(=O)c12 (stereo not given),.,61,.,.,.,.,.
CN(C)CCN(C(=O)c1ccco1)c1nc2cc3c(cc2s1)OCCO3,.,64,.,.,.,.,.
CC1CCN(C2=C(NS(=O)(=O)c3ccc(Cl)cc3)C(=O)c3ccccc3C2=O)CC1,.,.,.,.,.,.,/
CC(C)(C)CC(C)(C)N=C1Nc2cc(Cl)c(Cl)cc2NC12C[C@H]1CCC(=O)N3CC[C@@H](C2)[C@@H]13 (stereo not given in full),.,.,.,.,.,.,/
COc1cc2sc3cc(NCC[C@@H]4CCCN4C)ccc3c(=O)c2cc1OC,.,76,.,.,.,.,.
CC(/C=C/c1ccco1)=N/NC(=O)OC(C)(C)C,.,/,.,.,.,.,/
Nc1c(C(=O)NCCN2CCOCC2)c2nc3ccccc3nc2n1-c1ccc2c(c1)OCO2,/,?,/,/,/,/,.
NCc1csc(Nc2nncc3ccccc23)n1,.,75,.,.,.,.,.
C[C@@H]1CN([C@H](C)CO)C(=O)c2ccccc2-c2ccccc2CO[C@@H]1CN(C)C(=O)c1cc(Cl)cc(Cl)c1,/,/,/,/,/,.,/
CO[C@H]1CN(C)C(=O)c2cc(NC(=O)Nc3cccc(Cl)c3)ccc2OC[C@H](C)NC[C@H]1C,.,.,.,.,.,.,/
CCCN(CCC)c1nc(-c2ccccn2)nc2ccccc12,.,90,.,.,.,.,.
Cc1ccccc1NC1=C/C(=N\S(=O)(=O)c2cccs2)c2ccccc2C1=O,/,.,/,/,/,/,/
O=C(Nc1cccc(F)c1)N1[C@@H]2CNC[C@H]1C2c1ccc(-c2ccncc2)cc1 (stereo not given in full),.,/,.,.,.,.,/
CCOC(=O)c1c(NC(C)=O)sc2c(OCC(O)CNC(C)(C)C)c(Br)ccc12 (stereo not given),/,?,/,/,/,.,.
COc1ccc2c3c([nH]c2c1)[C@@H](CO)N(C(=O)C1CCCCC1)CC31CCN(C)CC1,/,/,/,/,/,.,/
O=C(Nc1ccc2c(c1)OCO2)c1cc(-c2ccncc2)nc2ccccc12,.,?,.,.,.,.,.
C[C@@H](NC(=O)C[C@H]1CC[C@H](NC(=O)CN2CCOCC2)[C@H](CO)O1)c1ccccc1,.,.,.,.,.,.,/
COCC#Cc1ccc([C@@H]2[C@@H](CO)N3CCCCN(C(=O)CN(C)C)C[C@H]23)cc1,.,.,.,.,.,.,/
CCN(CC)CCNC(=O)c1cc2c(=O)n(C)c3ccccc3c2s1,.,62,.,.,.,.,.
CC1CCN(CCCNC(=O)c2cc3c(Cl)nc4ccccc4c3s2)CC1,.,89,.,.,.,.,.
C[C@@H]1CN([C@H](C)CO)C(=O)c2cc(NC(=O)CCC(F)(F)F)ccc2O[C@@H](C)CCCCO[C@H]1CN(C)C(=O)Cc1ccccc1,/,.,/,/,/,.,/
C[C@H](CO)N1C[C@H](C)[C@@H](CN(C)C(=O)Nc2ccc(C(F)(F)F)cc2)Oc2ccc(NS(C)(=O)=O)cc2CC1=O,/,.,.,/,.,.,/
Nc1c(C(=O)NCCN2CCOCC2)c2nc3ccccc3nc2n1-c1ccccc1,/,52,/,/,/,/,.
Clc1ccc2[nH]c3c(NCCCN4CCOCC4)ncnc3c2c1,/,?,/,/,/,/,.
SMILES,Casp6 inh,RAD54 branch,RAD52 anneal inh,AF4-AF9 inh,S100A4 inh HTS,Xi reactivation,Rad54 DNA ctr
CCC(=O)N1CC(=O)N2[C@H](CO)[C@@H](c3ccc(-c4ccc(C#N)cc4)cc3)[C@@H]2C1,.,/,.,.,.,.,/
COc1ccc(/C=C2\SC(=S)N(C(Cc3ccccc3)C(=O)O)C2=O)cc1 (stereo not given),.,/,.,.,.,.,/
C[C@@H]1CCCCO[C@@H](CN(C)C(=O)Nc2ccccc2)[C@H](C)CN([C@H](C)CO)C(=O)c2cc(NC(=O)NC3CCCCC3)ccc2O1,.,.,.,.,.,.,/
Cc1ccc2nc3c(c(N)c2c1)CCN3c1ccccc1,/,53,/,/,/,/,.
CCC(=O)N(Cc1cc2cc(OC)ccc2[nH]c1=O)c1cc(C)ccc1C,/,?,/,/,/,/,.
Cc1nc2ccccc2c2oc(C(=O)NCCCN3CCCC3=O)cc12,.,.,.,.,.,.,/
CCOc1ccc(CCN2C(=S)N([C@@H](Cc3ccc(O)cc3)CN3CCCC3CN3C(=S)NC[C@@H]3Cc3ccc(O)cc3)C[C@@H]2CC(C)C)cc1 (stereo not given in full),.,.,.,.,.,.,/
CCOC(=O)c1cnc2ccc(C)cc2c1NCCN1CCOCC1,.,?,.,.,.,.,.
CC(=O)N1CC(=O)N2[C@H](C1)[C@H](c1ccc(-c3ccncc3)cc1)[C@@H]2CO,.,/,.,.,.,.,/
O=C(CCc1nc2sc3c(c2c(=O)[nH]1)CCCC3)NCCc1ccccc1,.,.,.,.,.,.,/
Cc1nc2ccccc2c2oc(C(=O)NCCN3CCN(C)CC3)cc12,.,?,.,.,.,.,.
O=C(NC[C@H]1CC[C@@H]2[C@@H](CN2Cc2cccc(Cl)c2)O1)C1CC1,.,/,.,.,.,/,/
C[C@@H]1Cc2c(O)c(O)cc(O)c2C(=O)O1,/,.,/,/,/,/,/
CN1CCN(CCCNC(=O)c2cc3c(-c4ccc(Cl)cc4)nn(C)c3s2)CC1,.,61,.,.,.,.,.
CCCCN(CC)CCNC(=O)c1cc2c(=O)[nH]c3ccc(C)cc3c2s1,.,?,.,.,.,.,.
Cc1ccc(C)c(N2CCN(C(=S)Nc3ccc4nc(N5CCN(C)CC5)cc(C)c4c3)CC2)c1,.,?,.,.,.,.,.
O=C(NCC[C@H]1CC[C@@H](NC(=O)c2cccnc2)[C@@H](CO)O1)Nc1ccc(F)cc1,.,.,.,.,.,.,/
Cc1ccc(S(=O)(=O)NCCCNS(=O)(=O)c2ccccc2[N+](=O)[O-])cc1,.,?,.,.,.,.,.
CCOC(=O)c1cnc2c(C)c(Cl)ccc2c1NCCCN1CCOCC1,.,60,.,.,.,.,.
CNC[C@@H]1Oc2ccc(NS(C)(=O)=O)cc2C(=O)N(C)C[C@H]1C,/,/,/,/,/,.,/
CCN1CCN(CCCNC(=O)c2cc3c(=O)[nH]c4ccccc4c3s2)CC1,/,52,/,/,/,/,.
CCN(CC)CCCNC(=O)c1cc2c(-c3ccc(Cl)cc3)nn(C)c2s1,.,?,.,.,.,.,.
Cc1nn(C)cc1C1C2=C(CC(C)(C)CC2=O)N(c2ccccc2)C2=C1C(=O)CC(C)(C)C2,/,.,/,/,/,/,/
C[C@H](CO)N1C[C@H](C)[C@H](CN(C)Cc2ccncc2)Oc2ccc(NC(=O)NC3CCCCC3)cc2CC1=O,.,.,.,.,.,.,/
